According to ChEMBL document CHEMBL4689842, “EUbOPEN Chemogenomics Library wave 1” (2021):

Assays:
Format in all cases: toxicity, cell-based
Fibroblast [1] = assay: Incucyte cell viability with human fibroblast; conditions: 10 µM, compound concentration 10 uM; further: filed as whole numbers so only -1 and 0 and 1 occur
Fibroblast [2] = assay: Multiplex assay against human fibroblast
How it was run: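 Cells were classed with CellPathfinder machine-learning gating, first as Hoechst high-intensity objects or normal cells, then (normal cells) as healthy, pyknosed or fragmented nuclei, and finally (pyknosed cells) as mitotic or apoptotic. Staining of live cells at seeding used Hoechst33342, BioTracker Green Microtubule Cytoskeleton Dye, MitoTracker Red and Annexin V Alexa Fluor 680, with imaging on a CQ1 microscope at 37°C and 5% CO2 after compound addition. Tubulin, mitochondrial-mass and membrane-permeability phenotypes are per cents of healthy-nucleus cells.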

U2OS = assay: Incucyte cell viability with U2OS; conditions: human, 10 µM, compound concentration 10 uM; further: filed as whole numbers so only -1 and 0 and 1 occur
[3] = 0 h, replicate number 1, timepoint 0 hours
[4] = 18 h, replicate number 1, timepoint 18 hours
[5] = 24 h, replicate number 1, timepoint 24 hours
[6] = 12 h, 1 µM, compound concentration 1 uM, replicate 1
[7] = 12 h, 1 µM, compound concentration 1 uM, replicate 2
[8] = 12 h, 10 µM, compound concentration 10 uM, replicate 1
[9] = 12 h, 10 µM, compound concentration 10 uM, replicate 2
[10] = 24 h, 1 µM, compound concentration 1 uM, replicate 1
[11] = 24 h, 1 µM, compound concentration 1 uM, replicate 2
[12] = 24 h, 10 µM, compound concentration 10 uM, replicate 1
[13] = 24 h, 10 µM, compound concentration 10 uM, replicate 2
[14] = 48 h, 1 µM, compound concentration 1 uM, replicate 1
[15] = 48 h, 1 µM, compound concentration 1 uM, replicate 2
[16] = 48 h, 10 µM, compound concentration 10 uM, replicate 1
[17] = 48 h, 10 µM, compound concentration 10 uM, replicate 2

CCC(=O)O[C@]1(C(=O)SCF)[C@H](C)C[C@H]2[C@@H]3C[C@H](F)C4=CC(=O)C=C[C@]4(C)[C@@]3(F)[C@@H](O)C[C@@]21C [FLUTICASONE PROPIONATE]
Growth Rate (Fibroblast [1]; [3]): 0
Growth Rate (Fibroblast [1]; 6 h, replicate number 1, timepoint 6 hours): 1
Growth Rate (Fibroblast [1]; [4]): 1
Growth Rate (Fibroblast [1]; [5]): 1
Population Apoptotic (%) (Fibroblast [2]; [6]): 71%
Population Fragmented Nuclei (%) (Fibroblast [2]; [6]): 22%
Population Healthy Nuclei (%) (Fibroblast [2]; [6]): 45%
Population Hoechst High Intensity Objects (%) (Fibroblast [2]; [6]): 13%
Population Membrane Permeable-Phenotype (%) (Fibroblast [2]; [6]): 33%
Population Mitochondria Different-Phenotype (%) (Fibroblast [2]; [6]): 0%
Population Mitotic Cells (%) (Fibroblast [2]; [6]): 28%
Population Normal (%) (Fibroblast [2]; [6]): 86%
Population Pyknosed Nuclei (%) (Fibroblast [2]; [6]): 31%
Population Tubulin-Different-Phenotype (%) (Fibroblast [2]; [6]): 40%
Total Cell Count (Fibroblast [2]; [6]): 76
Population Fragmented Nuclei (%) (Fibroblast [2]; [7]): 4%
Population Healthy Nuclei (%) (Fibroblast [2]; [7]): 78%
Population Hoechst High Intensity Objects (%) (Fibroblast [2]; [7]): 12%
Population Membrane Permeable-Phenotype (%) (Fibroblast [2]; [7]): 3%
Population Mitochondria Different-Phenotype (%) (Fibroblast [2]; [7]): 9%
Population Normal (%) (Fibroblast [2]; [7]): 87%
Population Pyknosed Nuclei (%) (Fibroblast [2]; [7]): 16%
Population Tubulin-Different-Phenotype (%) (Fibroblast [2]; [7]): 9%
Total Cell Count (Fibroblast [2]; [7]): 68
Population Apoptotic (%) (Fibroblast [2]; [8]): 62%
Population Fragmented Nuclei (%) (Fibroblast [2]; [8]): 26%
Population Healthy Nuclei (%) (Fibroblast [2]; [8]): 50%
Population Hoechst High Intensity Objects (%) (Fibroblast [2]; [8]): 16%
Population Membrane Permeable-Phenotype (%) (Fibroblast [2]; [8]): 38%
Population Mitochondria Different-Phenotype (%) (Fibroblast [2]; [8]): 30%
Population Mitotic Cells (%) (Fibroblast [2]; [8]): 37%
Population Normal (%) (Fibroblast [2]; [8]): 83%
Population Pyknosed Nuclei (%) (Fibroblast [2]; [8]): 23%
Population Tubulin-Different-Phenotype (%) (Fibroblast [2]; [8]): 53%
Total Cell Count (Fibroblast [2]; [8]): 149
Population Apoptotic (%) (Fibroblast [2]; [9]): 28%
Population Fragmented Nuclei (%) (Fibroblast [2]; [9]): 8%
Population Healthy Nuclei (%) (Fibroblast [2]; [9]): 81%
Population Hoechst High Intensity Objects (%) (Fibroblast [2]; [9]): 8%
Population Membrane Permeable-Phenotype (%) (Fibroblast [2]; [9]): 3%
Population Mitochondria Different-Phenotype (%) (Fibroblast [2]; [9]): 37%
Population Mitotic Cells (%) (Fibroblast [2]; [9]): 71%
Population Normal (%) (Fibroblast [2]; [9]): 92%
Population Pyknosed Nuclei (%) (Fibroblast [2]; [9]): 10%
Population Tubulin-Different-Phenotype (%) (Fibroblast [2]; [9]): 35%
Total Cell Count (Fibroblast [2]; [9]): 48
Population Apoptotic (%) (Fibroblast [2]; [10]): 66%
Population Fragmented Nuclei (%) (Fibroblast [2]; [10]): 21%
Population Healthy Nuclei (%) (Fibroblast [2]; [10]): 62%
Population Hoechst High Intensity Objects (%) (Fibroblast [2]; [10]): 25%
Population Membrane Permeable-Phenotype (%) (Fibroblast [2]; [10]): 28%
Population Mitochondria Different-Phenotype (%) (Fibroblast [2]; [10]): 0%
Population Mitotic Cells (%) (Fibroblast [2]; [10]): 33%
Population Normal (%) (Fibroblast [2]; [10]): 74%
Population Pyknosed Nuclei (%) (Fibroblast [2]; [10]): 16%
Population Tubulin-Different-Phenotype (%) (Fibroblast [2]; [10]): 34%
Total Cell Count (Fibroblast [2]; [10]): 75
Population Apoptotic (%) (Fibroblast [2]; [11]): 16%
Population Fragmented Nuclei (%) (Fibroblast [2]; [11]): 3%
Population Healthy Nuclei (%) (Fibroblast [2]; [11]): 84%
Population Hoechst High Intensity Objects (%) (Fibroblast [2]; [11]): 11%
Population Membrane Permeable-Phenotype (%) (Fibroblast [2]; [11]): 11%
Population Mitochondria Different-Phenotype (%) (Fibroblast [2]; [11]): 11%
Population Mitotic Cells (%) (Fibroblast [2]; [11]): 83%
Population Normal (%) (Fibroblast [2]; [11]): 88%
Population Pyknosed Nuclei (%) (Fibroblast [2]; [11]): 11%
Population Tubulin-Different-Phenotype (%) (Fibroblast [2]; [11]): 20%
Total Cell Count (Fibroblast [2]; [11]): 78
Population Apoptotic (%) (Fibroblast [2]; [12]): 64%
Population Fragmented Nuclei (%) (Fibroblast [2]; [12]): 30%
Population Healthy Nuclei (%) (Fibroblast [2]; [12]): 50%
Population Hoechst High Intensity Objects (%) (Fibroblast [2]; [12]): 12%
Population Membrane Permeable-Phenotype (%) (Fibroblast [2]; [12]): 40%
Population Mitochondria Different-Phenotype (%) (Fibroblast [2]; [12]): 27%
Population Mitotic Cells (%) (Fibroblast [2]; [12]): 36%
Population Normal (%) (Fibroblast [2]; [12]): 87%
Population Pyknosed Nuclei (%) (Fibroblast [2]; [12]): 19%
Population Tubulin-Different-Phenotype (%) (Fibroblast [2]; [12]): 47%
Total Cell Count (Fibroblast [2]; [12]): 149
Population Apoptotic (%) (Fibroblast [2]; [13]): 58%
Population Fragmented Nuclei (%) (Fibroblast [2]; [13]): 5%
Population Healthy Nuclei (%) (Fibroblast [2]; [13]): 78%
Population Hoechst High Intensity Objects (%) (Fibroblast [2]; [13]): 8%
Population Membrane Permeable-Phenotype (%) (Fibroblast [2]; [13]): 6%
Population Mitochondria Different-Phenotype (%) (Fibroblast [2]; [13]): 31%
Population Mitotic Cells (%) (Fibroblast [2]; [13]): 41%
Population Normal (%) (Fibroblast [2]; [13]): 91%
Population Pyknosed Nuclei (%) (Fibroblast [2]; [13]): 16%
Population Tubulin-Different-Phenotype (%) (Fibroblast [2]; [13]): 25%
Total Cell Count (Fibroblast [2]; [13]): 59
Population Apoptotic (%) (Fibroblast [2]; [14]): 54%
Population Fragmented Nuclei (%) (Fibroblast [2]; [14]): 41%
Population Healthy Nuclei (%) (Fibroblast [2]; [14]): 43%
Population Hoechst High Intensity Objects (%) (Fibroblast [2]; [14]): 24%
Population Membrane Permeable-Phenotype (%) (Fibroblast [2]; [14]): 25%
Population Mitochondria Different-Phenotype (%) (Fibroblast [2]; [14]): 0%
Population Mitotic Cells (%) (Fibroblast [2]; [14]): 45%
Population Normal (%) (Fibroblast [2]; [14]): 75%
Population Pyknosed Nuclei (%) (Fibroblast [2]; [14]): 15%
Population Tubulin-Different-Phenotype (%) (Fibroblast [2]; [14]): 38%
Total Cell Count (Fibroblast [2]; [14]): 95
Population Apoptotic (%) (Fibroblast [2]; [15]): 100%
Population Fragmented Nuclei (%) (Fibroblast [2]; [15]): 26%
Population Healthy Nuclei (%) (Fibroblast [2]; [15]): 72%
Population Hoechst High Intensity Objects (%) (Fibroblast [2]; [15]): 15%
Population Membrane Permeable-Phenotype (%) (Fibroblast [2]; [15]): 5%
Population Mitotic Cells (%) (Fibroblast [2]; [15]): 0%
Population Normal (%) (Fibroblast [2]; [15]): 84%
Population Pyknosed Nuclei (%) (Fibroblast [2]; [15]): 0%
Population Tubulin-Different-Phenotype (%) (Fibroblast [2]; [15]): 26%
Total Cell Count (Fibroblast [2]; [15]): 120
Population Apoptotic (%) (Fibroblast [2]; [16]): 75%
Population Fragmented Nuclei (%) (Fibroblast [2]; [16]): 38%
Population Healthy Nuclei (%) (Fibroblast [2]; [16]): 47%
Population Hoechst High Intensity Objects (%) (Fibroblast [2]; [16]): 14%
Population Membrane Permeable-Phenotype (%) (Fibroblast [2]; [16]): 29%
Population Mitochondria Different-Phenotype (%) (Fibroblast [2]; [16]): 27%
Population Mitotic Cells (%) (Fibroblast [2]; [16]): 25%
Population Normal (%) (Fibroblast [2]; [16]): 85%
Population Pyknosed Nuclei (%) (Fibroblast [2]; [16]): 14%
Population Tubulin-Different-Phenotype (%) (Fibroblast [2]; [16]): 48%
Total Cell Count (Fibroblast [2]; [16]): 167
Population Apoptotic (%) (Fibroblast [2]; [17]): 100%
Population Fragmented Nuclei (%) (Fibroblast [2]; [17]): 29%
Population Healthy Nuclei (%) (Fibroblast [2]; [17]): 66%
Population Hoechst High Intensity Objects (%) (Fibroblast [2]; [17]): 35%
Population Membrane Permeable-Phenotype (%) (Fibroblast [2]; [17]): 11%
Population Mitochondria Different-Phenotype (%) (Fibroblast [2]; [17]): 17%
Population Mitotic Cells (%) (Fibroblast [2]; [17]): 0%
Population Normal (%) (Fibroblast [2]; [17]): 64%
Population Pyknosed Nuclei (%) (Fibroblast [2]; [17]): 3%
Population Tubulin-Different-Phenotype (%) (Fibroblast [2]; [17]): 56%
Total Cell Count (Fibroblast [2]; [17]): 176
Growth Rate (U2OS; [3]): 0
Growth Rate (U2OS; 6 h, replicate number 2, timepoint 6 hours): 1
Growth Rate (U2OS; 12 h, replicate number 2, timepoint 12 hours): 1
Growth Rate (U2OS; [4]): 1
Growth Rate (U2OS; [5]): 1
